Activity calls are given as the source filed them. The rule behind the calls is not given here.
Columns and labels:
Rattus norvegicus [1] = assay: Analgesic activity in ip dosed Charles River rat by tail flick test; format: functional
In short: (§1)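 Dosed intraperitoneally as aqueous solutions or Tween-80 suspensions to groups of six or ten rats. Doses expressed as mg base/kg. Read-out recorded as the number of rats showing analgesia over the number tested at each dose.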

Rattus norvegicus [2] = species on record: Rattus norvegicus; assay: Analgesic activity in Charles River rat by tail flick test relative to morphine; format: functional
In short: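 Rats (groups of six or ten) dosed ip in aqueous solution or Tween-80 suspension, with doses as mg base/kg. Potency expressed relative to morphine, which was taken as unity. Some estimates were based on two doses.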

Rattus norvegicus [3] = assay: Analgesic activity in po dosed Charles River rat by tail flick test; format: functional
In short: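 Oral dosing of rats, with doses calculated as mg base/kg. Read-out recorded as the number of rats showing analgesia over the number tested.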

Rattus norvegicus [4] = assay: Analgesic activity in Charles River rat at 50 mg/kg, ip by tail flick test; format: functional, organism-based; set-up: dose 50 mg/kg; in short: as §1
Rattus norvegicus [5] = assay: Analgesic activity in Charles River rat at 25 mg/kg, ip by tail flick test; format: functional, organism-based; set-up: dose 25 mg/kg; in short: as §1

Row | SMILES | ED50 (Rattus norvegicus [1]) [mg/kg] | Ratio (Rattus norvegicus [2]) | ED50 (Rattus norvegicus [3]) [mg/kg] | Activity (Rattus norvegicus [4]) | Activity (Rattus norvegicus [5])
1 | CC[C@@]12CC=CCC(Cc3ccc(OC)cc31)[C@@H]2N.Cl | 4.2 | 1.05 | 6.25 |  | 
2 | C[C@@]12CC=CCC(Cc3ccc(O)cc31)[C@@H]2N.Cl | 6.25 | 1.26 |  |  | 
3 | CN1CC[C@]23c4c5ccc(O)c4O[C@H]2[C@@H](O)C=C[C@H]3[C@H]1C5 [MORPHINE] |  | 1 |  |  | 
4 | CC[C@@]12CC=CCC(Cc3ccc(OC)cc31)[C@@H]2N(C)C.Cl | 50 |  |  | inactive | 
5 | COc1ccc2c(c1)[C@@]1(C)Cc3ccccc3CC(C2)C1N.Cl (some centres undefined) | 14.5 | 0.31 |  |  | 
6 | C[C@@]12CCCCC(Cc3ccc(OC(=O)C4CC4)cc31)[C@@H]2N.Cl | 5.5 | 0.81 | 16.5 |  | 
7 | CCC(=O)O[C@](Cc1ccccc1)(c1ccccc1)[C@H](C)CN(C)C [PROPOXYPHENE] | 10.4 |  |  |  | 
8 | COc1ccc2c(c1)[C@@]1(C)CCCCCC(C2)[C@@H]1[N+](C)(C)[O-].Cl | 10 | 0.44 | 16.5 |  | 
9 | COc1ccc2c(c1)[C@@]1(C)CC=CCC(C2)[C@@H]1N(C)C.Cl | 50 |  |  | inactive | 
10 | Br.C[C@@]12CCCCC(Cc3ccc(O)cc31)[C@@H]2N | 7.4 | 0.6 |  |  | 
11 | CC[C@@]12Cc3ccccc3CC(Cc3ccc(OC)cc31)C2N.Cl (some centres undefined) | 50 |  |  |  | 
12 | Br.C[C@@]12Cc3ccccc3CC(Cc3ccc(O)cc31)C2N (some centres undefined) | 12.5 | 0.35 |  |  | 
13 | CC[C@@]12CC=CCC(Cc3ccc(OC)cc31)[C@@H]2NC.I | 25 |  |  |  | 
14 | COc1ccc2c(c1)[C@@]1(C)CC=CCC(C2)[C@@H]1N.Cl | 16.5 | 0.27 | 6.25 |  | 
15 | COc1ccc2c(c1)[C@@]1(C)CCCCCC(C2)[C@@H]1N.Cl | 10 | 0.44 |  |  | 
16 | CC[C@@]12CC=CCC(Cc3ccc(O)cc31)[C@@H]2N | 1.75 | 2.53 | 6.25 |  | 
17 | Br.C[C@@]12Cc3ccccc3CCC(Cc3ccc(O)cc31)C2N (some centres undefined) | 25 |  |  |  | 
18 | CC(=O)Oc1ccc2c(c1)[C@@]1(C)CCCCC(C2)[C@@H]1N.Cl | 10 | 0.44 | 40 |  | 
19 | COc1ccc2c(c1)[C@@]1(C)Cc3ccccc3CCC(C2)C1N.O=C(O)/C=C/C(=O)O (some centres undefined) | 25 |  |  |  | inactive
